Screens deposited in PubChem by several laboratories.
Most compounds without a hit are left out; they make up all but 4.7% or so of the library.
IMP-1 inhibitor – inhibitors of Pseudomonas aeruginosa IMP-1 metallo-beta-lactamase; purified IMP-1, nitrocefin hydrolysis, epi-absorbance fluorescence; inhibition, % at 5.6 µM; hit rate 0.45% among 290,000; AID 1556;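 active = inhibition above the mean plus 3 SD of all compounds in the same screening run, cut at about 4.5% in these data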;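 also: 0% = IMP-1 with DMSO and 100% = DMSO wells lacking enzyme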
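Assay system: purified IMP-1; Quantity: IMP-1 0.2 nM before substrate addition; Medium: HEPES buffer pH 7.1 with ZnSO4 and Brij 35; Incubation: 15 min enzyme–compound preincubation, then 25 min nitrocefin reaction, 25 °C; Signal: fluorescence quenching readout, ex 480/em 530 nm; Controls: DMSO with and without IMP-1; Repeats: singlicate testing.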
aSyn 5UTR inh – MLPCN primary screen, SNCA 5' untranslated region; AID 1813; hit rate 0.82% among 300,000; inhibition, % (tested at 7.5 µM); alpha-synuclein 5'UTR reporter, inhibitor activity; in the data active = inhibition above about 60%;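 also: H4 neuroglioblastoma cells stably carrying SNCA 5'UTR luciferase fusion; 0% = DMSO wells and 100% = positive control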
Mdm2 MdmX PPI – disrupts the human Mdm2-MdmX interaction; SaOS-2 split-luciferase Mdm2/MdmX complementation, luminescence; inhibition, % at 8 µM; O15151+Q00987; hit rate 3% among 330,000;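 active = inhibition of at least 50% at 8 µM in the primary screen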
Target sequence (O15151 whole entry, looked up): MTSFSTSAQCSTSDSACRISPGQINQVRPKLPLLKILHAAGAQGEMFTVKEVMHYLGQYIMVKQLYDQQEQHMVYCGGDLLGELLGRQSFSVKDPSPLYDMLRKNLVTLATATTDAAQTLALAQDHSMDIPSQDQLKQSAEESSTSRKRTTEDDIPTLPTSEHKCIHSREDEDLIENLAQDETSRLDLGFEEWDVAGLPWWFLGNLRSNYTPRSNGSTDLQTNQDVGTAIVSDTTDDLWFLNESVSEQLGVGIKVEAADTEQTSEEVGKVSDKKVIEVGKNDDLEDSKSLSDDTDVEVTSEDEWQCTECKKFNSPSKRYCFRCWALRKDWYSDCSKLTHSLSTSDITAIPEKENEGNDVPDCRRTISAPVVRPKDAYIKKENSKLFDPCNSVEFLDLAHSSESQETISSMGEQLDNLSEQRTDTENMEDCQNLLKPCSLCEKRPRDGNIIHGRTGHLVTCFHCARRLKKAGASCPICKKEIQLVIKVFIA
Target sequence (Q00987 whole entry, looked up): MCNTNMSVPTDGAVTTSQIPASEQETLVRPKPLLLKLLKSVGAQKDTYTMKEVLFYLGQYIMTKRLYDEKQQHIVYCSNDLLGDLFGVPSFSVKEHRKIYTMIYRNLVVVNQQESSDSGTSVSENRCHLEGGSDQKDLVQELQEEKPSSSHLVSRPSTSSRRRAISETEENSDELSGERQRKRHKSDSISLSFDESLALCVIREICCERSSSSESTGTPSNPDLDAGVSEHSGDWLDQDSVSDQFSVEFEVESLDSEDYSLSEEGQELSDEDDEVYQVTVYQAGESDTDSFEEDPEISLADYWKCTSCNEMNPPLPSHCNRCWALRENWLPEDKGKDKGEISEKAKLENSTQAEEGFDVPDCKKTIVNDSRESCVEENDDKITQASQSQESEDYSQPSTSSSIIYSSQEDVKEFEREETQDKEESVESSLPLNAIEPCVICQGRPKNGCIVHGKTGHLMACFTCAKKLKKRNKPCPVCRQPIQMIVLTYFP
Jurkat NFkB inh – lowers PMA/ionomycin-induced NF-kB signal in Jurkat cells; hit rate 0.53% among 330,000; PMA/ionomycin-induced NF-kB luciferase reporter, luminescence; inhibition, % at 4 µM; AID 435003; in the data active = inhibition above about 50%
VIM-2 inh – blocks Pseudomonas aeruginosa VIM-2 metallo-beta-lactamase. purified VIM-2, nitrocefin hydrolysis, epi-absorbance fluorescence. inhibition, % at 5.6 µM. hit rate 0.89% among 290,000. AID 1527;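 active = inhibition above the mean of all tested compounds plus 3 SD, cutoff set per screening run, cut at about 7.5% in these data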;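 also: red hydrolysis product quenches plate fluorescence so inhibitors raise well fluorescence; 0% = enzyme with DMSO and 100% = DMSO without enzyme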
697 NFkB inh – lowers PMA/ionomycin-induced NF-kB signal in 697 B cells. inhibition, % at 4 µM. hit rate 0.33% among 330,000. 697 B-cell NF-kB luciferase reporter, 16 h; in the data active = inhibition above about 35%
Mdm2-MdmX conf – confirmation of human Mdm2/MdmX interaction inhibitors; shares compounds with Mdm2 MdmX PPI; Mdm2-MdmX binding, luminescent assay; inhibition, % at 8 µM; hit rate 55% among 10,000; AID 489028; in the data active = inhibition above about 40%
Full FLuc ctr – inhibits full-length luciferase, flagging false Mdm2/MdmX hits | shares compounds with Mdm2 MdmX PPI | SaOS-2 full-length luciferase counterscreen, luminescence | inhibition, % at 8 µM | hit rate 77% among 6,200 | AID 504607;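 active = mean inhibition at 8 µM reaching about 37%, which flags the compound as non-specific, limit read from the data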;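 also: p53-null SaOS-2 cells with luciferase driven by a doxycycline-inducible promoter; compound on cells about two nights before reading with doxycycline added after day one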
Active calls of the source: *.

Results for CCCCCCNC(=O)c1cn(CC)c2cc(N3CCN(C)CC3)c(F)cc2c1=O ?
IMP-1 inhibitor: -4.8; aSyn 5UTR inh: -16.7; Mdm2 MdmX PPI: 51.1*; Jurkat NFkB inh: -19.1; VIM-2 inh: 0.6; 697 NFkB inh: -7.3; Mdm2-MdmX conf: 27.9

Results for Cc1nn(-c2ccccc2)c(-c2ccccc2[N+](=O)[O-])c1C(=O)O ?
IMP-1 inhibitor: -0.8; aSyn 5UTR inh: 2.7; Mdm2 MdmX PPI: -40.9; Jurkat NFkB inh: 2.3; VIM-2 inh: -2.2; 697 NFkB inh: 1.6

Results for CC(=O)c1cccc(-n2nnnc2SCC(=O)Nc2cccc(NC(=O)c3ccco3)c2)c1 ?
IMP-1 inhibitor: -2.3; aSyn 5UTR inh: -13.4; Mdm2 MdmX PPI: 30.2; Jurkat NFkB inh: 3.9; VIM-2 inh: -1.5; 697 NFkB inh: 10.9

How did CCCCc1cc(C(=O)Cc2ccccn2)c(O)cc1O do in these assays?
IMP-1 inhibitor: -0.3; aSyn 5UTR inh: -14.7; Mdm2 MdmX PPI: 6.2; Jurkat NFkB inh: -2.0; VIM-2 inh: 0.3; 697 NFkB inh: 16.3

What do the screens show for `CCOc1ccc(-n2c(-c3ccc(Br)cc3)c[n+]3c2CCCCC3)cc1`?
IMP-1 inhibitor: -1.7; aSyn 5UTR inh: -7.2; Mdm2 MdmX PPI: 16.4; Jurkat NFkB inh: 29.9; VIM-2 inh: -1.7; 697 NFkB inh: -1.2

What do the screens show for `O=S(=O)(/C=C/c1ccccc1)N1CCN(Cc2ccccc2)CC1`?
IMP-1 inhibitor: -3.6; aSyn 5UTR inh: 11.0; Mdm2 MdmX PPI: 20.4; Jurkat NFkB inh: 5.8; VIM-2 inh: -4.1; 697 NFkB inh: 9.3

Results for CCOC(=O)c1c(C)[nH]c(C(=O)OCC(=O)Nc2cc(Cl)ccc2OC)c1C ?
IMP-1 inhibitor: -2.1; aSyn 5UTR inh: -5.6; Mdm2 MdmX PPI: 27.9; Jurkat NFkB inh: 6.8; VIM-2 inh: -3.3; 697 NFkB inh: 16.5

What do the screens show for `Cc1ccc(NC(=O)c2sc3ncn(CC(=O)N4CCOCC4)c(=O)c3c2C)c(Br)c1`?
IMP-1 inhibitor: -1.9; aSyn 5UTR inh: -8.4; Mdm2 MdmX PPI: 18.9; Jurkat NFkB inh: -5.6; VIM-2 inh: -0.7; 697 NFkB inh: -23.7

How did Nc1ccc(-c2nc3ccccc3o2)cc1 do in these assays?
IMP-1 inhibitor: -3.3; aSyn 5UTR inh: -46.4; Mdm2 MdmX PPI: -83.5; Jurkat NFkB inh: -97.0; VIM-2 inh: -0.1; 697 NFkB inh: -90.3

How did Cn1c(=O)n(C)c2cc([N+](=O)[O-])c(N3CCN(S(=O)(=O)c4ccc(C(C)(C)C)cc4)CC3)cc21 do in these assays?
IMP-1 inhibitor: -3.0; aSyn 5UTR inh: -16.0; Mdm2 MdmX PPI: 60.0*; Jurkat NFkB inh: 30.9; VIM-2 inh: 0.6; 697 NFkB inh: -27.7; Mdm2-MdmX conf: 38.2; Full FLuc ctr: 70.5*

What do the screens show for `CCC(C)Nc1nc(N)c([N+](=O)[O-])c(Nc2ccccc2OC)n1` (configuration not stated)?
IMP-1 inhibitor: -3.9; aSyn 5UTR inh: inconclusive; Mdm2 MdmX PPI: 58.6*; Jurkat NFkB inh: 8.6; VIM-2 inh: -0.1; 697 NFkB inh: -26.9; Mdm2-MdmX conf: 24.1

What do the screens show for `Brc1ccc2c(c1)OCCOCCOc1cc(Br)ccc1OCCOCCOCCO2`?
IMP-1 inhibitor: -2.3; aSyn 5UTR inh: 72.7*; Mdm2 MdmX PPI: 74.0*; Jurkat NFkB inh: 0.8; VIM-2 inh: -1.1; 697 NFkB inh: -19.8; Mdm2-MdmX conf: 39.5; Full FLuc ctr: 59.7*

How did O=C(NC1CCCCCC1)C1CCC(CNS(=O)(=O)c2ccc(Br)s2)CC1 (configuration not stated) do in these assays?
IMP-1 inhibitor: -3.0; aSyn 5UTR inh: 17.4; Mdm2 MdmX PPI: 51.4*; Jurkat NFkB inh: -7.8; VIM-2 inh: -4.1; 697 NFkB inh: -12.9; Mdm2-MdmX conf: 11.2

What do the screens show for `O=c1c2ccc(Cl)cc2nc(-c2cccc(C(F)(F)F)c2)n1O`?
IMP-1 inhibitor: -0.3; aSyn 5UTR inh: 77.5*; Mdm2 MdmX PPI: 88.0*; Jurkat NFkB inh: -2.0; VIM-2 inh: -1.5; 697 NFkB inh: -16.9; Mdm2-MdmX conf: 39.1

How did O=C(COC(=O)C1C2CC3OC(=O)C1C3C2)Nc1cccc(C(F)(F)F)c1 (configuration not stated) do in these assays?
IMP-1 inhibitor: -2.5; aSyn 5UTR inh: 5.6; Mdm2 MdmX PPI: -3.2; Jurkat NFkB inh: -17.5; VIM-2 inh: -3.9; 697 NFkB inh: 3.7

Results for O=C(Nc1c2c(nn1-c1ccc([N+](=O)[O-])cc1)CS(=O)(=O)C2)c1ccccc1F ?
IMP-1 inhibitor: -3.0; aSyn 5UTR inh: 5.2; Mdm2 MdmX PPI: -0.4; Jurkat NFkB inh: -11.0; VIM-2 inh: -0.1; 697 NFkB inh: -9.3

How did COC(=O)c1ccc(-n2c(C)cc(C(=O)CCl)c2C)cc1 do in these assays?
IMP-1 inhibitor: -3.2; aSyn 5UTR inh: 31.7; Mdm2 MdmX PPI: 93.9*; Jurkat NFkB inh: -4.9; VIM-2 inh: -1.1; 697 NFkB inh: 23.9; Mdm2-MdmX conf: 61.7*; Full FLuc ctr: 58.1*

Results for CCN1CCN(c2nc3c(C)cccn3c(=O)c2/C=C(\C#N)C(=O)NCCOC)CC1 ?
IMP-1 inhibitor: 0.7; aSyn 5UTR inh: -0.6; Mdm2 MdmX PPI: -1.2; Jurkat NFkB inh: 1.5; VIM-2 inh: 3.7; 697 NFkB inh: 6.3

What do the screens show for `O=C(Nc1ccc(S(=O)(=O)N2CCCCC2)cc1)c1ccncc1`?
IMP-1 inhibitor: -2.5; aSyn 5UTR inh: 0.7; Mdm2 MdmX PPI: 2.3; Jurkat NFkB inh: -2.9; VIM-2 inh: -2.4; 697 NFkB inh: -24.9

Results for COc1ccc(/C=C/C(=O)c2ccc([N+](=O)[O-])o2)cc1OC ?
aSyn 5UTR inh: inconclusive; Mdm2 MdmX PPI: 95.6*; Jurkat NFkB inh: 25.9; 697 NFkB inh: -16.6; Mdm2-MdmX conf: 92.8*; Full FLuc ctr: 56.5*

What do the screens show for `COc1ccc(OC)c2sc(N(CCN(C)C)C(=O)/C=C/c3cccs3)nc12`?
IMP-1 inhibitor: 11.2*; aSyn 5UTR inh: inconclusive; Mdm2 MdmX PPI: 97.2*; Jurkat NFkB inh: 8.8; VIM-2 inh: 5.4; 697 NFkB inh: -29.4; Mdm2-MdmX conf: 100.1*; Full FLuc ctr: 0.2

How did COc1ccc2cc3cc(C(=O)Nc4ccccc4N4CCN(C)CC4)oc3nc2c1 do in these assays?
IMP-1 inhibitor: -3.1; aSyn 5UTR inh: -52.4; Mdm2 MdmX PPI: 100.6*; Jurkat NFkB inh: 21.6; VIM-2 inh: 2.5; 697 NFkB inh: -43.4; Mdm2-MdmX conf: 3.8

Results for COc1cccc(/C=N/NC(=O)c2ccc(-c3ccccc3)cc2)c1O ?
IMP-1 inhibitor: -1.9; aSyn 5UTR inh: 75.8*; Mdm2 MdmX PPI: 76.3*; Jurkat NFkB inh: 24.2; VIM-2 inh: -4.0; 697 NFkB inh: -25.5; Mdm2-MdmX conf: 77.0*; Full FLuc ctr: 23.0

How did Oc1c(Br)cc(Br)cc1CNc1ccc(F)cc1 do in these assays?
IMP-1 inhibitor: -2.3; aSyn 5UTR inh: 8.1; Mdm2 MdmX PPI: -3.7; Jurkat NFkB inh: 5.7; VIM-2 inh: -1.4; 697 NFkB inh: 7.2
